Measurements from different studies.
Each line is one published result; the experiments were not run side by side.
Cell line: NCI-H522
Effect on: cell growth or viability

| Structure (SMILES) | technique | concentration | time | measurement | result |
| --- | --- | --- | --- | --- | --- |
| CCCc1n(Cc2ccc3ccccc3n2)cc[n+]1Cc1ccc2ccccc2c1 | SRB | – | – | TGI | 1.13 µM |
| COc1ccc(-c2ccc(-c3ccc(C(=N)N)nc3)s2)cc1Cl | SRB | – | – | GI50 | 2.1 µM |
| O=C1NCCc2[nH]c(-c3ccncc3)cc21 | – | – | – | IC50 | > 10 µM |
| COc1cccc(Oc2ccccc2NC(=O)CNC(=O)c2cccc3ccccc23)c1 | SRB | – | 48 h | GI50 | 0.178 µM |
| c1ccc2cc(Cn3cc[n+](Cc4ccc5ccccc5c4)c3)ccc2c1 | SRB | – | – | TGI | 3.11 µM |
| COc1ccc(C(=O)/C=C/c2ccccc2Br)cc1S(N)(=O)=O | SRB | – | 48 h | GI50 | 1.8 µM |
| CCCCc1n(Cc2ccc3ccccc3n2)cc[n+]1Cc1ccc2ccccc2n1 | SRB | – | – | TGI | 4.19 µM |
| S=C([S][Au-][P+](CCCCCC[P+]([Au-][S]C(=S)n1cccn1)(c1ccccc1)c1ccccc1)(c1ccccc1)c1ccccc1)n1cccn1 | SRB | – | – | GI50 | 1.62 µM |
| COc1ccc(C(=O)/C=C/c2cccnc2)cc1S(N)(=O)=O | SRB | – | 48 h | GI50 | 10.5 µM |
| COc1ccc(-c2ccc(-c3ccc(C(=N)N)nc3)s2)cc1 | SRB | – | – | GI50 | 1.9 µM |
| COc1ccc(C(=O)/C=C/c2cccc(Cl)c2Cl)cc1S(N)(=O)=O | SRB | 10 µM | – | inhibition | 156% |
| CCc1n(Cc2ccc3ccccc3n2)cc[n+]1Cc1ccc2ccccc2c1 | SRB | – | – | TGI | 0.986 µM |
| COc1ccc(C(=O)/C=C/c2cccc3ccccc23)cc1S(N)(=O)=O | SRB | – | 48 h | GI50 | 1.6 µM |
| O=C1Nc2ccccc2C1=NNc1nnc2n1N=C(c1ccccc1)CS2 | SRB | 10 µM | – | inhibition | 57% |
